The target in experiment [1] is Aldo-keto reductase family 1 member B1 (Rattus norvegicus, UniProt P07943). Put plainly: Inhibition of Wistar rat lenses ALR2 by spectrophotometry. The experiment is classed as tissue-based, Lens of camera-type eye. In outline:
(§1)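 ALR2 enzyme extract in 0.1 M sodium phosphate pH 6.2 with NADPH (0.25 mL of 0.10 mM) and compound diluted from DMSO, preincubated 10 min at 32 °C. Started with D,L-glyceraldehyde (0.25 mL of 10 mM, 1 mL total). Fall in A340 followed for 4 min, corrected for substrate-free rate. Screened at 10^-4 M. IC50 from at least four concentrations giving 20-80% inhibition, in triplicate, with 95% CL.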

Experiment [2] relates to Aldehyde reductase, AKR1A1 (Rattus norvegicus). Put plainly: Inhibition of Wistar rat kidney ALR1 at 0.1 mM by spectrophotometry.
For experiment [3], the system named is Rattus norvegicus. Put plainly: Inhibition of ALR2 in 5-day STZ-induced diabetic Wistar rat model assessed as normalization of elevated sorbitol levels in sciatic nerves at 100 mg/kg/day, po for 5 days. Type of experiment: functional, Sciatic nerve. More on the design: scale not given: the % may be the effect or the level left. In outline: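 STZ-diabetic male Wistar rats (ip 55 mg/kg) got compound po in 0.5% CMC-Na for 5 days. Sciatic nerve taken 6 h after last dose, boiled, homogenized in 6% perchloric acid and neutralized. Sorbitol read enzymatically with sorbitol dehydrogenase/NAD+ at pH 9.4, 60 min 37 °C, fluorescence ex 365/em 430 nm. Inhibition = (S-T)/(S-N)×100 against diabetic and nondiabetic controls.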

Experiment [4] has as its system Rattus norvegicus. Put plainly: Inhibition of ALR2 in 5-day STZ-induced diabetic Wistar rat model assessed as blood glucose levels at 100 mg/kg/day, po for 5 days (reference value: 22.2 +/- 2.62 mmol/L). The experiment is classed as functional.
The target in experiment [5] is Aldo-keto reductase family 1 member A1 (Rattus norvegicus, UniProt P51635). Kind of experiment: Inhibition of Wistar rat kidney ALR1 by spectrophotometry. The gist of the method:
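ALR1 enzyme extract in 0.1 M sodium phosphate pH 7.2 with NADPH (0.25 mL of 0.12 mM) and compound diluted from DMSO, preincubated 10 min at 37 °C. Started with sodium D-glucuronate (0.25 mL of 20 mM, 1 mL total). Fall in A340 followed for 4 min, corrected for substrate-free rate. Screened at 10^-4 M. IC50 from at least four concentrations, 10^-4 to 10^-8 M, in triplicate.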

For experiment [6], the target named is Aldo-keto reductase family 1 member B1 (Rattus norvegicus) (UniProt P07943). Put plainly: Inhibition of Wistar rat lenses ALR2 at 0.1 mM by spectrophotometry. Type of experiment: tissue-based. The conditions noted are these: Lens of camera-type eye. In outline:
as §1

Each structure is given as a SMILES string.

By IC50 is commonly meant the concentration that inhibits the measured activity by half. A word on the inhibition: it is the share of the control response that was lost under treatment.

Sequence of Aldo-keto reductase family 1 member A1 (P51635 whole entry, looked up): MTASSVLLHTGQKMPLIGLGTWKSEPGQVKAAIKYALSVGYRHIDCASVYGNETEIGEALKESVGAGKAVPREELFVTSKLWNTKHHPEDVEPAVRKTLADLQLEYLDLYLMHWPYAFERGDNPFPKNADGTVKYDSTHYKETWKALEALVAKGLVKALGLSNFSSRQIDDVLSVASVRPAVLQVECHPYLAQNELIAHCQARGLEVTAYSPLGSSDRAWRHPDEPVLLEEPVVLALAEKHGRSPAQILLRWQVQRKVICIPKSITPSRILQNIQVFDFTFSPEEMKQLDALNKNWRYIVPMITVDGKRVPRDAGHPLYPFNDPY

In experiment [1], `O=C(O)CN1CN(Cc2cc(F)c(F)cc2F)S(=O)(=O)c2ccccc21` displayed an IC50 of 111 nM.

On to `O=C(O)CN1CN(Cc2ccc(C(F)(F)F)cc2)S(=O)(=O)c2cc(F)ccc21`, for which, in experiment [1], the IC50 worked out at 931 nM. Moreover, the inhibition in experiment [2] worked out at 40%.

Regarding `NC(=O)[C@@H]1C[C@]2(NC(=O)NC2=O)c2cc(F)ccc2O1` [FIDARESTAT], it took 29 nM to reach half-maximal inhibition in experiment [1] (IC50). The Activity came to 100% in the experiment with Rattus norvegicus [3] and 18.5 mmol/L with Rattus norvegicus [4].

For `O=C(O)CN1CN(Cc2ccc(Br)cc2F)S(=O)(=O)c2ccccc21`, the IC50 in experiment [5] amounted to 70.3 µM; in experiment [1], 125 nM.

With `O=C(O)CN1CN(Cc2cccc([N+](=O)[O-])c2)S(=O)(=O)c2cc(F)ccc21`, the values for the IC50 in experiment [5] and in experiment [1] were 61.9 µM and 108 nM, respectively. Further, the results for the Activity in the experiment with Rattus norvegicus [3] and in the experiment with Rattus norvegicus [4] were 43.6% and 19.8 mmol/L, respectively.

Turning to `O=C(O)CN1CN(Cc2cccc([N+](=O)[O-])c2)S(=O)(=O)c2cc(Br)ccc21`, the IC50 in experiment [5] is 103 µM; in experiment [1] it was 116 nM.

The molecule `O=C(O)CN1CN(Cc2ccc(C(F)(F)F)cc2)S(=O)(=O)c2cc(Cl)ccc21` returned an IC50 in experiment [1] of 595 nM. This molecule also returned an inhibition in experiment [2] of 45%.

For `O=C(O)CN1CN(Cc2cc(F)c(F)cc2F)S(=O)(=O)c2cc(Cl)ccc21`, the IC50 was 50.6 µM in experiment [5] and 32 nM in experiment [1]. Also, the Activity came out at 61.5% in the experiment with Rattus norvegicus [3] and 17.9 mmol/L in the experiment on Rattus norvegicus [4].

Molecule `O=C(O)CN1CN(Cc2cc(F)c(F)cc2F)c2ccccc2S1(=O)=O` returned an IC50 in experiment [1] of 14000 nM.

In turn, `O=C(O)CN1CN(Cc2ccc(C(F)(F)F)cc2)c2ccccc2S1(=O)=O` returned an inhibition in experiment [6] of 41.3%.

As to `O=C(O)CN1CN(Cc2ccccc2)S(=O)(=O)c2ccccc21`, the IC50 in experiment [1] was 101000 nM.

Take `O=C(O)CN1CN(Cc2ccc(Br)cc2F)S(=O)(=O)c2cc(Br)ccc21`: the figures for the IC50 in experiment [5] and in experiment [1] were 69.4 µM and 71 nM, respectively. Besides, the Activity in the experiment on Rattus norvegicus [3] turned out to be 42.4%; in the experiment with Rattus norvegicus [4], 18.4 mmol/L.

On to `O=C(O)CN1CN(Cc2ccc(Br)cc2F)S(=O)(=O)c2cc(F)ccc21`, for which the IC50 came to 122 µM in experiment [5] and 90 nM in experiment [1]. The Activity with Rattus norvegicus [3] is 47.3%; in the experiment on Rattus norvegicus [4], 17.9 mmol/L.

As for `O=C(O)CN1CN(Cc2cc(F)c(F)cc2F)S(=O)(=O)c2cc(Br)ccc21`, the IC50 in experiment [5] was found to be 54.1 µM; in experiment [1], 52 nM. In addition, the figures for the Activity with Rattus norvegicus [3] and in the experiment on Rattus norvegicus [4] were 51.2% and 20.1 mmol/L, respectively.

Consider `O=C(O)CN1CN(Cc2cccc([N+](=O)[O-])c2)S(=O)(=O)c2cc(Cl)ccc21`, for which the figures for the half-inhibitory concentration (IC50) in experiment [5] and in experiment [1] were 82.5 µM and 94 nM, respectively. Besides, the results for the Activity in the experiment on Rattus norvegicus [3] and with Rattus norvegicus [4] were 45% and 19.7 mmol/L, respectively.

Turning to `O=C(O)CN1CN(Cc2cc(F)c(F)cc2F)S(=O)(=O)c2cc(F)ccc21`, the figures for the IC50 in experiment [5] and in experiment [1] were 80.9 µM and 66 nM, respectively. For the same molecule, the results for the Activity in the experiment on Rattus norvegicus [3] and in the experiment with Rattus norvegicus [4] were 68.2% and 18.4 mmol/L, respectively.

As to `O=C(O)CN1CN(Cc2cccc([N+](=O)[O-])c2)S(=O)(=O)c2ccccc21`, the IC50 worked out at 55.8 µM in experiment [5] and 219 nM in experiment [1].

Consider `O=C(O)CN1CN(Cc2ccc(Br)cc2F)S(=O)(=O)c2cc(Cl)ccc21`, for which the half-inhibitory concentration (IC50) in experiment [5] amounted to 58.9 µM; in experiment [1], 41 nM. Moreover, the results for the Activity in the experiment with Rattus norvegicus [3] and in the experiment on Rattus norvegicus [4] were 60.7% and 18.2 mmol/L, respectively.

`O=C(O)CN1CN(Cc2ccc(C(F)(F)F)cc2)S(=O)(=O)c2ccccc21` registered an IC50 in experiment [1] of 975 nM. The molecule also gave an inhibition in experiment [2] of 42%.

In experiment [1], `O=C(O)CN1CN(Cc2cccc([N+](=O)[O-])c2)c2ccccc2S1(=O)=O` returned an IC50 of 74500 nM.

Regarding `O=C(O)CN1CN(Cc2ccc(Br)cc2F)c2ccccc2S1(=O)=O`, half-maximal inhibition in experiment [1] (IC50) required 58400 nM.

Take `O=C(O)CN1CN(Cc2ccc(C(F)(F)F)cc2)S(=O)(=O)c2cc(Br)ccc21`: the IC50 in experiment [5] was 110 µM; in experiment [1] it was 674 nM.

These data come from ChEMBL document CHEMBL1629534, “Acetic acid derivatives of 3,4-dihydro-2H-1,2,4-benzothiadiazine 1,1-dioxide as a novel class of potent aldose reductase inhibitors” (J Med Chem, 2010).
